The list is not random: actives were taken first. Their share in the collection is about 5.2%.
E coli WT exp: growth inhibitors of E. coli BW25113 wild type. OD600 absorbance. growth inhibition, % at 100 µM. 98,000 tested, 0.15% active;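 active means growth inhibition above about 50% at one test dose, limit read from the data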;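 further: growth measured after 20 h incubation at 37 °C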
M1 agonist: M1 muscarinic receptor agonism | CHO-M1 cells, Fluo-4 calcium fluorescence, agonist mode; active compounds read high | B-score at 10 µM | 64,000 tested, 3% active;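 active means fluorescence rise, raw or as B-score row- and column-corrected plate score, outside the 99.7% band of its plate's samples, either direction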
AP complement: alternative pathway complement inhibition, orthogonal assay | AID 1235 | Human serum alternative complement pathway, LPS-coated ELISA, C3 deposition; tested in compound mixtures | inhibition, % at 5 µM | 62,000 tested, 0.08% active;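 active means inhibition above 30% in each of the two pooled mixtures holding the compound, so the lower value exceeds 30%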;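 further: 0% = serum in Mg-EGTA without compound and 100% = EDTA serum blank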
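Test system: human serum alternative complement pathway, C3 deposition on LPS-coated wells; also added: Plate-bound LPS; doses: 5 µM per compound in ten-compound mixtures; schedule: 1 h at 37 °C; detection: Anti-C3 ELISA, OD 450 nm; evaluation: percent inhibition of C3 deposition onto LPS; repeats: two pool placements per compound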
M1 antagonist: M1 muscarinic receptor (rat) antagonism. CHO-M1 cells, Fluo-4 calcium, ACh EC80 antagonist mode; active compounds read low. 64,000 tested, 3.4% active. AID 628. B-score at 10 µM. P08482;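 active means calcium fluorescence response, raw or row-and-column corrected B-score, differing from the plate sample mean either way at a set confidence level, mostly lower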
WNV protease inh: blocks West Nile virus NS2B-NS3 protease activity | P06935 | WNV NS2B-NS3 protease, fluorogenic substrate Ex360/Em465; active compounds read low | z-score (test concentration not listed) | 65,000 tested, 0.18% active; in the data active means z-score below about -3
Target sequence (P06935 1371-1501 limits assumed): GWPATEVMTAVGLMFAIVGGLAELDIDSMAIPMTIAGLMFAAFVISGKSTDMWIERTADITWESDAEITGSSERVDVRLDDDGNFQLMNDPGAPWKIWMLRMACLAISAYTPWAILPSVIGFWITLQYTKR
Target sequence (P06935 1502-1679 limits assumed): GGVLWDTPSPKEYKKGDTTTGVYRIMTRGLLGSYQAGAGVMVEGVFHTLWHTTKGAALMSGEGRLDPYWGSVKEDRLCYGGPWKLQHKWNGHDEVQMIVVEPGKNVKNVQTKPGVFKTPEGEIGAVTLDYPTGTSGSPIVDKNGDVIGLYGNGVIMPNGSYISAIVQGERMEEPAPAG
Ecoli tolC: E. coli tolC mutant growth inhibition | 65,000 tested, 2.2% active | E. coli BW25113 tolC mutant growth, OD615 | growth inhibition, % at 10 µM (by protocol);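 active means growth inhibition at or above a cutoff equal to the mean over every tested compound plus 3 SD, cut at about 60% in these data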;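 further: growth measured after 20 h incubation at 37 °C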
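Test system: tolC-deleted E. coli BW25113; medium: LB with kanamycin 50 µg/mL; compound: single-point testing at 10 µM; incubation: 20 h compound exposure of bacteria at 37 °C; signal: OD at 615 nm; evaluation: growth inhibition in percent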
M1 agonist conf: confirmation of rat M1 muscarinic receptor agonists | fluorescence change (max-min) at 10 µM | CHO-M1 cells, Fluo-4 calcium fluorescence, agonist mode; actives lie on both sides | shares compounds with M1 agonist | 1,700 tested, 19% active;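 active means fluorescence change differs from the solvent-only DMSO control mean at a set confidence level in both duplicate runs; inconclusive means differs from solvent-only control mean in just one of two runs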;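 further: an EC20 dose of acetylcholine follows compound addition during the same imaging run; raw fluorescence intensity difference in instrument units with no normalization to controls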
M4 ag counter: activates rat M4 receptor in counter-screen for M1 agonists | shares compounds with M1 agonist | CHO M4/Gqi5 cells, Fluo-4 calcium fluorescence, agonist mode; actives lie on both sides | fluorescence change (max-min) at 10 µM | 1,700 tested, 9% active | AID 1741;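 active means fluorescence change differing from the plate's solvent-only control wells at 99.7% confidence in both duplicates, whether higher or lower; inconclusive means differs from solvent controls in only one of two duplicates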
M1 antag conf: confirmation of rat M1 muscarinic receptor antagonists. shares compounds with M1 antagonist. CHO-M1 cells, Fluo-4 calcium, ACh EC80 antagonism; active compounds read low. calcium response (max-min fluorescence) at 10 µM. 1,700 tested, 43% active. AID 677;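 active means calcium response below the same-plate mean of wells given acetylcholine alone at its 80%-effect dose, minus 3 SD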;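 further: raw fluorescence intensity difference in arbitrary instrument units and not normalized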
mGluR4 antag: mGluR4 (human) activity, M1 antagonist secondary assay | shares compounds with M1 antagonist | CHO-mGluR4 calcium flux, Fluo-4 fluorescence, glutamate EC80; active compounds read low | fluorescence response (max-min) at 10 µM | 1,700 tested, 0.9% active;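 active means fluorescence response below the plate's average for near-maximal glutamate wells, less 3 SD of those wells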;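 further: raw unnormalized fluorescence span taken in the window right after glutamate addition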
* marks the source's active call; other numbers are inactive results; ? = inconclusive; . = not tested or not shown.

SMILES	E coli WT exp	M1 agonist	AP complement	M1 antagonist	WNV protease inh	Ecoli tolC	M1 antag conf	mGluR4 antag	others
CN(C)CCc1nc2ccccc2c(=O)n1-c1ccccc1	-7.0	0.839	-2.6	-6.25*	0.79	-6.6	475	249
O=C(c1cc2ccccc2oc1=O)N1CCC2(CC1)OCCO2	2.0	-0.0829	20.7	-3.7*	-0.82	-13.1	609	230
CN1C(=O)N(C)C(=O)C2(Cc3c(nc4ccccn4c3=O)N3CCc4ccccc4C32)C1=O (centres undefined)	-7.0	0.384	3.8	0.232	-0.51	4.2	.	.
CN(C)CC#CCC(O)(c1ccccc1)C1CCCC1 (centres undefined)	4.0	.	.	.	.	.	.	.
Cn1cccc1CNCCc1ccccc1F	-1.0	1.19	-1.6	-0.713	-0.17	-5.6	.	.
O=C(COc1ccc(Cl)cc1)N1CCN(Cc2ccccc2)CC1	5.0	.	23.7	.	-1.74	-1.2	.	.
O=C(O)c1cc2ccccc2oc1=O	2.0	-1.13	14.8	-0.337	0.88	-12.8	.	.
CC(=O)Nc1ccc2c(c1)CC1(C(=O)N(C)C(=O)N(C)C1=O)C1CCCN21 (centres undefined)	0.0	-0.337	-8.1	0.109	2.08	-19.6	.	.
CCN1CCN(Cc2cc(Br)cc(OC)c2O)CC1	1.0	0.0244	-12.0	-1.89*	0.25	-13.7	350*	243
Cc1ccc2nc(N3CCC(C(=O)N4CCC5(CC4)OCCO5)CC3)sc2c1	4.0	-0.0485	5.6	-0.997*	0.37	14.8	471*	247
Cc1c(N=Cc2c(O)n(CCc3ccccc3)c(=O)[nH]c2=O)c(=O)n(-c2ccccc2)n1C	0.0	0.658	.	-4.06*	0.34	8.9	243*	236
Oc1c(Br)cc(Br)cc1CN1CCN(Cc2ccccc2)CC1	-12.0	.	.	.	.	.	.	.
OC(COCc1ccc(Cl)cc1)CN1CC=C(c2ccccc2)CC1 (centres undefined)	24.0	-2.8*	14.2	-4.04*	-1.51	-2.3	475*	177	M1 agonist conf=-6.81;M4 ag counter=-22.3
CCCCOP(=O)(OCCCC)/C(C#N)=C(/C)O	4.0	.	.	.	.	.	.	.
Cc1c(N=Cc2c(O)n(Cc3ccc(F)cc3)c(=O)[nH]c2=O)c(=O)n(-c2ccccc2)n1C	-13.0	.	.	.	.	.	.	.
Cc1c(C(=O)N2CCC3(CC2)OCCO3)oc2ccccc12	1.0	-0.453	13.3	-2.28*	-0.49	12.5	519	171
CCN(CC)CCCNC(=O)c1c(O)c2ccccc2n(Cc2ccccc2)c1=O	5.0	-0.267	-3.4	-5.39*	-0.1	3.5	393*	210
C=CCn1c(O)c(C(CC)=NC(C)c2ccccc2)c(=O)[nH]c1=O (centres undefined)	-7.0	.	.	.	.	.	.	.
CN(C)c1ccc(CN2CC=C(c3ccc(F)cc3)CC2)cc1	18.0	-0.00389	12.2	-5.74*	-0.74	10.9	469*	237
CCOC(=O)/C(CCCN(CC)CC)=N\O	-3.0	-0.712	15.7	-2.94*	1.46	-15.4	251*	221
COc1cccc(CNC2CN3CCC2CC3)c1OC (centres undefined)	-2.0	0.218	4.4	-5.14*	-0.76	-19.8	392*	196
Cc1ccc(C(c2nnnn2Cc2ccccc2)N2CC=C(c3ccc(F)cc3)CC2)cc1 (centres undefined)	-14.0	.	.	.	.	.	.	.
CCCCc1nc(N2CCNCC2)c(C#N)c2c1CSC(C)(C)C2	29.0	-0.324	.	-9.75*	0.31	2.4	60.7*	220
O=C(COc1ccc(Cl)cc1)NC1CN2CCC1CC2 (centres undefined)	6.0	0.594	22.9	-15.9*	-0.29	-14.0	398*	257
CCC(=O)OC1(c2cccc(C)c2)CC(C)N(C)CC1C (centres undefined)	8.0	.	19.5	.	0.57	-19.7	.	.
SMILES	E coli WT exp	M1 agonist	AP complement	M1 antagonist	WNV protease inh	Ecoli tolC	M1 antag conf	mGluR4 antag	others
CN(C)C=C1C(=O)N(C2CCCCC2)C(=O)N(C2CCCCC2)C1=O	2.0	-0.536	3.5	0.186	0.37	10.1	.	.
O=C1CCCC2C3CCCN4CCCC(CN12)C34 (centres undefined)	6.0	-2.49*	10.5	-0.228	-0.67	-14.1	.	.	M1 agonist conf=-10.8;M4 ag counter=-44.7
CCCCOCCCn1c(N)c(C(=O)OCCOC)c2nc3ccccc3nc21	2.0	3.24	.	-4*	0.79	7.6	20.9*	229
CC(c1ccccc1F)n1cc(C(=O)Nc2ccc3nc[nH]c3c2)nn1 (centres undefined)	2.0	0.0876	14.3	-0.0972	1.37	-11.1	.	.
CN1CCC(OC(=O)C2c3ccccc3Oc3ccccc32)CC1	11.0	-0.401	4.3	-14.2*	-0.04	9.3	24.7*	186
CC(C)(C)c1nc(N2CCN(C(=O)c3ccco3)CC2)c2nnn(Cc3ccccc3Cl)c2n1	-16.0	4.19	-7.9	-0.0321	1.07	43.3	.	.
CC1=C(/C=C/c2ccccc2)CCN(C)C1	12.0	.	.	.	.	.	.	.
COc1ccc(C2NCc3ccccc3-n3cccc32)cc1 (centres undefined)	18.0	.	.	.	.	.	.	.
Cc1ccc(S(=O)(=O)NCC2CCC(C(=O)N3CCC4(CC3)OCCO4)CC2)cc1 (centres undefined)	-2.0	-0.132	13.8	0.377	1.49	2.5	.	.
CSc1ncc(Cl)c(C(=O)O)n1	-7.0	.	.	.	.	.	.	.
CCCCn1c(NC(=O)c2ccco2)c(C(=O)OCC)c2nc3ccccc3nc21	-6.0	6.61*	10.8	-0.372	1.31	38.5	.	.	M1 agonist conf=24.4;M4 ag counter=?
COc1cc(C2NCc3ccccc3-n3cccc32)ccc1O (centres undefined)	6.0	-1.01	-11.7	-1.08*	1.01	8.0	554	225
c1ccc(C(OCCN2CCNCC2)c2ccccc2)cc1	9.0	0.492	-4.4	-14.3*	-0.27	.	148*	219
Cc1[nH]c2c(Cl)cccc2c1CCN	.	0.217	4.9	-2.84*	-0.00488	-11.1	621	191
OC(Cc1ccccc1)(c1ccccc1)C1CN2CCC1CC2 (centres undefined)	2.0	0.963	0.1	-7.21*	-0.71	12.4	54.7*	274

Source: PubChem (several laboratories)
